SMILES strings stand for the structures. Some results are limits rather than exact numbers.

Series [1] deals with HL-60. Briefly: Antiproliferative activity against human HL60 cells assessed as inhibition of [3H]thymidine incorporation after 4 days by liquid scintillation counter. The series is classed as functional, cell-based. The gist of the method:
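HL-60 cells in log phase diluted to 10^5 cells/mL, preincubated 18 h, then exposed to samples in DMSO (final 0.1% v/v; DMSO-only controls) for 4 days. Cells then pulsed with [3H]thymidine (0.5 μCi/mL, 65 Ci/mmol) for 18 h at 37 °C, 5% CO2, harvested onto glass fiber filters, scintillation counted; incorporation per 10^6 cells as % of DMSO control. IC50 from 5–7 concentrations in duplicate.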
Background: Incorporation of labelled thymidine or its analogues reports DNA synthesis.

Series [2] has as its system HL-60. Briefly: Induction of cell differentiation in human HL60 cells assessed as superoxide anion production after 4 days by NBT reduction assay. The series is classed as functional, cell-based. Conditions: HL-60, 96 h. Put shortly:
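Cells diluted to 10^5/mL and recovered overnight were exposed 4 days to samples (0.1% v/v DMSO final). Cell suspension (10^6 cells) was mixed 1:1 with NBT 2 mg/mL plus TPA 1 μg/mL in PBS and held 1 h at 37 °C. Formazan-positive cells were counted microscopically among >200 cells. EC50 from 5–7 concentrations in duplicate; 1α,25-dihydroxyvitamin D3 served as reference.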

In series [3] the test system is HL-60. Briefly: Cytotoxicity against human HL60 cells assessed as loss of membrane integrity after 4 days by trypan blue exclusion assay. Conditions: HL-60, 96 h. It counts as functional, cell-based. Put shortly:
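After 18 h recovery at 10^5 cells/mL, HL-60 cells were treated 4 days with samples (final DMSO 0.1% v/v). Cells were mixed 1:4 with trypan blue (0.2% w/v in PBS), held at least 5 min at room temperature and counted by hemocytometer. Viability was taken from duplicate samples; IC50 from 5–7 concentrations in duplicate.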

Series [4] relates to HL-60. The series can be described thus: Selectivity index, ratio of cytotoxic IC50 to antiproliferative IC50 for human HL60 cells. The series is classed as functional. The gist of the method:
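Index = cytotoxic IC50 (trypan blue, 4-day HL-60 exposure) divided by antiproliferative IC50 ([3H]thymidine incorporation), each from dose–response with at least five points.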

A short description of series [5]: Inhibition of DMBA-induced preneoplastic lesion formation in a BALB/c mouse mammary organ culture at 2 uM pretreated for 10 days before DMBA-challenge measured after 14 days. It counts as functional. To be noted: Mammary gland. The gist of the method: (§1)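 Female BALB/c mice, 4 weeks old, primed 9 days with estradiol 1 μg plus progesterone 1 mg. Thoracic glands were cultured 10 days with insulin, prolactin, aldosterone and hydrocortisone plus test agent at 2 μM. DMBA 2 μg/mL was given for 24 h on day 3. Regression followed for 14 days in insulin alone. Glands were formalin-fixed and alum carmine-stained. Lesion incidence gave % inhibition versus DMBA control. Toxicity was scored as duct dilation or amorphous disintegration.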

Series [6] can be described thus: Toxicity in BALB/c mouse mammary organ culture assessed as morphological changes in mammary gland at 2 uM after 10 days. The series is classed as tissue-based. Conditions: ex_vivo, 240 h. The gist of the method: as §1

`CC[C@](O)(CC(=O)O[C@H]1C(=O)O[C@@H]2C[C@H]3C(C)=CC(=O)[C@@H](O)[C@]3(C)[C@H]3[C@]4(O)OC[C@]32[C@@H]1[C@@H](C)[C@H]4O)C(C)C`: the IC50 stood at 0.009 µM in series [1] and 0.013 µM in series [3]. Besides, the EC50 in series [2] came out at 0.019 µM. For the same molecule, the “Ratio IC50” value in series [4] was 1.5. Also, the inhibition at 2 µM in series [5] worked out at 44%. Besides, in series [6], the Activity entry is “Non-toxic”.

Take `CCC(CC)(CO)C(=O)O[C@H]1C(=O)O[C@@H]2C[C@H]3C(C)=CC(=O)[C@@H](O)[C@]3(C)[C@H]3[C@]4(O)OC[C@]32[C@@H]1[C@@H](C)[C@H]4O`: the IC50 in series [1] turned out to be 0.15 µM; in series [3] it was 0.95 µM. Also, in series [2], the concentration giving a half-maximal response (EC50) was 0.5 µM. The “Ratio IC50” value in series [4] came to 6.5. The inhibition at 2 µM in series [5] came to 70%. In addition, in series [6], the Activity result is recorded as “Non-toxic”.

Regarding `CCCC(=O)O[C@H]1C(=O)O[C@@H]2C[C@H]3C(C)=CC(=O)[C@@H](O)[C@]3(C)[C@H]3[C@]4(O)OC[C@]32[C@@H]1[C@@H](C)[C@H]4O`, the values for the IC50 in series [1] and in series [3] were > 3 µM and 3 µM, respectively. Further, the EC50 in series [2] is > 3 µM. Further, in series [5], the inhibition at 2 µM came to 82%. For the same molecule, the Activity entry in series [6] is given as “Non-toxic”.

On to `CC1=CC(=O)[C@@H](O)[C@]2(C)[C@H]3[C@]4(O)OC[C@]35[C@H]([C@@H](C)[C@H]4O)[C@@H](OC(=O)CC3(O)CCC3)C(=O)O[C@@H]5C[C@@H]12`, for which the 50% inhibitory concentration (IC50) was found to be 0.26 µM in series [1] and 0.28 µM in series [3]. Further, the EC50 in series [2] came to 0.14 µM. Further, the “Ratio IC50” value in series [4] came to 1.1. In addition, the inhibition at 2 µM in series [5] was 33%. In series [6], the Activity entry is “Non-toxic”.

In the case of `CC1=CC(=O)[C@@H](O)[C@]2(C)[C@H]3[C@]4(O)OC[C@]35[C@H]([C@@H](C)[C@H]4O)[C@@H](OC(=O)CC(C(C)C)C(C)C)C(=O)O[C@@H]5C[C@@H]12`, the IC50 was determined as 0.075 µM in series [1] and 0.15 µM in series [3]. Moreover, the EC50 in series [2] turned out to be 0.055 µM. Also, the “Ratio IC50” value in series [4] worked out at 2. Besides, in series [5], the inhibition at 2 µM was found to be 40%. The Activity entry in series [6] is reported as “Non-toxic”.

For the molecule `CC1=CC(=O)[C@@H](O)[C@]2(C)[C@H]3C4(O)OC[C@@]35[C@@H](C[C@@H]12)OC(=O)C[C@H]5[C@@H](C)[C@H]4O` (single isomer, unassigned) [CHAPARRINONE], the IC50 came out at 1.2 µM in series [1] and 5 µM in series [3]. Besides, the concentration for a half-maximal effect (EC50) in series [2] was 2.4 µM. Moreover, the “Ratio IC50” value in series [4] is 4.3. The inhibition at 2 µM in series [5] was 25%. In addition, the Activity result in series [6] is on record as “Non-toxic”.

`COC(=O)[C@@]12OC[C@]34[C@H]([C@@H](O)[C@@H]1O)[C@@]1(C)CC(=O)C(O)=C(C)[C@@H]1C[C@H]3OC(=O)[C@H](OC(=O)/C=C(\C)C(C)C)[C@@H]24` [BRUCEANTIN]: the IC50 in series [1] and in series [3] was 0.04 µM in each case. In addition, the EC50 in series [2] worked out at 0.02 µM. The “Ratio IC50” value in series [4] stood at 1. For the same molecule, the inhibition at 2 µM in series [5] was 70%. Besides, the Activity result in series [6] is “Non-toxic”.

As for `COC(=O)[C@@]12OC[C@]34[C@H]([C@@H](O)[C@@H]1O)[C@@]1(C)CC(=O)C(O)=C(C)[C@@H]1C[C@H]3OC(=O)[C@H](OC(=O)C=C(C)C)[C@@H]24` [BRUSATOL], the Activity result in series [6] is given as “Non-toxic”.

As to `COC(=O)[C@]12OC[C@]34[C@H]([C@@H](O)[C@@H]1O)[C@@]1(C)CC(=O)C(O)=C(C)[C@@H]1C[C@H]3OC(=O)[C@H](OC(=O)C=C(C)C)[C@@H]24` [BRUSATOL], the IC50 in series [1] was 0.07 µM; in series [3] it was 0.17 µM. The half-maximal effective concentration (EC50) in series [2] is 0.07 µM. Also, the “Ratio IC50” value in series [4] was determined as 2.5. Moreover, the inhibition at 2 µM in series [5] is 70%.

For `CC1=CC(=O)[C@@H](O)[C@@]2(C)[C@H]1CC[C@@]13CO[C@]4(C)[C@@H]1C(=O)O[C@H]4[C@H](O)[C@@H]32` [SAMADERIN B], the IC50 in series [1] was 0.4 µM; in series [3], > 2 µM. Also, in series [2], the EC50 was found to be 1 µM. For the same molecule, the “Ratio IC50” value in series [4] is on record as >6. Besides, the inhibition at 2 µM in series [5] came out at 0%. Besides, the Activity result in series [6] was “Non-toxic”.

One may read the IC50 as the point on the concentration scale where inhibition reaches its midpoint. What is called EC50 is the midpoint of the concentration-response curve. A word on the inhibition: it is the relative decrease from the control value, in per cent.

Source of the values: ChEMBL document CHEMBL1156387, “Novel esters of glaucarubolone as inducers of terminal differentiation of promyelocytic HL-60 cells and inhibitors of 7,12-dimethylbenz[a]anthracene-induced preneoplastic lesion formation in mouse mammary organ culture” (J Nat Prod, 2001).
